Measured values reported in PMC2647857 (Journal of the American Chemical Society, 2009).
Like-named read-outs stand apart in the source and are kept apart here.

How the values were obtained:
[1] = ligand-free, cited from earlier work
[2] = read-out: Kd for NO dissociation, Fe(III), cited from earlier work
[3] = NO bound, cited from earlier work
[4] = Spectroelectrochemical midpoint potential of the NO complex; assay type: physicochemical, Rhodnius prolixus; details: NO bound
Method in brief: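 Spectroelectrochemistry of ~0.05 mM E. coli-expressed protein in 0.1 M sodium phosphate or acetate at pH 5.5, 6.5 and 7.5, 27 ± 1 °C. SNAP supplied NO at a level fully complexing both oxidation states. Ag/AgCl reference ([…] mV vs SHE). Absorbance versus applied potential fit to Nernst equation; pH dependence and mutant−standard differences derived.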

[5] = NO binding constant to Fe; parameters: species or system Rhodnius prolixus; details: pH 7.5
[6] = Spectroelectrochemical midpoint potential, ligand-free; assay type: physicochemical, Rhodnius prolixus; details: ligand-free
[7] = Imidazole binding constant to Fe; parameters: species or system Rhodnius prolixus; details: pH 5.5

Row | Molecule | Em ([1]; pH 5.5, 27 °C ref 15) [mV vs. SHE] | Em ([1]; pH 7.5, 27 °C ref 15) [mV vs. SHE] | Kd ([2]; pH 5.5 ref 19) [nM] | Kd ([2]; pH 7.5 ref 19) [nM] | Em,NO ([3]; pH 5.5, 27 °C ref 15) [mV vs. SHE] | Em,NO ([4]; pH 6.5, 27 °C) [mV vs. SHE] | Em,NO ([4]; pH 7.5, 27 °C) [mV vs. SHE] | NO formation constant Kf, Fe(III) form ([5]; listed as M0-containing NP1) [M⁻¹] | Kd ([5]; read-out: NO dissociation constant Kd, Fe(III) form) [nM] | Em,NO ([3]; pH 7.5, 27 °C ref 15) [mV vs. SHE] | ΔEm = Em(mutant)−Em(standard) ([6]; pH 5.5) [mV] | Em ([6]; pH 5.5, 27 °C) [mV vs. SHE] | ΔEm = Em(mutant)−Em(standard) ([6]; pH 7.5) [mV] | Em ([6]; pH 7.5, 27 °C) [mV vs. SHE] | ΔpHΔ(Em,NO) = ΔEm,NO(pH7.5) − ΔEm,NO(pH5.5) [4] [mV] | ΔEm,NO = Em(mutant)−Em(standard) ([4]; pH 5.5) [mV] | Em,NO ([4]; pH 5.5, 27 °C) [mV vs. SHE] | ΔEm,NO = Em(mutant)−Em(standard) ([4]; pH 6.5) [mV] | ΔEm,NO = Em(mutant)−Em(standard) ([4]; pH 7.5) [mV] | increase of imidazole binding constant compared to wild-type [7] [log unit]
1 | NP4: recombinant wild-type nitrophorin 4 of Rhodnius prolixus, native A1 as first residue (protein, UniProt Q94734 22-205, looked up) Nitrophorin-4: ACTKNAIAQTGFNKDKYFNGDVWYVTDYLDLEPDDVPKRYCAALAAGTASGKLKEALYHYDPKTQDTFYDVSELQVESLGKYTANFKKVDKNGNVKVAVTAGNYYTFTVMYADDSSALIHTCLHKGNKDLGDLYAVLNRNKDAAAGDKVKSAVSAATLEFSKFISTKENNCAYDNDSLKSLLTK | −259±2 | −278±4 | 50 | 120 | 94±5 | 44±2 | 59±2 |  |  |  |  |  |  |  |  |  |  |  |  | 
2 | NP1: recombinant wild-type nitrophorin 1 of Rhodnius prolixus, NO-carrying heme protein, with M0 present (protein, UniProt Q26239 24-207, looked up, N-terminal Met0 retained) Nitrophorin-1: KCTKNALAQTGFNKDKYFNGDVWYVTDYLDLEPDDVPKRYCAALAAGTASGKLKEALYHYDPKTQDTFYDVSELQEESPGKYTANFKKVEKNGNVKVDVTSGNYYTFTVMYADDSSALIHTCLHKGNKDLGDLYAVLNRNKDTNAGDKVKGAVTAASLKFSDFISTKDNKCEYDNVSLKSLLTK | −274±2 | −303±4 |  |  | 154±5 | 118±3 |  | 1e+06 | 1000 | 127±4 |  |  |  |  |  |  |  |  |  | 
3 | NP4-E55Q: site-directed mutant of NP4, buried E55 replaced by Gln (protein, UniProt Q94734 22-205, looked up, variant E55Q) Nitrophorin-4: ACTKNAIAQTGFNKDKYFNGDVWYVTDYLDLEPDDVPKRYCAALAAGTASGKLKQALYHYDPKTQDTFYDVSELQVESLGKYTANFKKVDKNGNVKVAVTAGNYYTFTVMYADDSSALIHTCLHKGNKDLGDLYAVLNRNKDAAAGDKVKSAVSAATLEFSKFISTKENNCAYDNDSLKSLLTK |  |  |  |  |  | 67±2 | 126±2 |  |  |  | 68±3 | −191±3 | 82±4 | −196±2 | 73±6 | −6±5 | 88±1 | 23±3 | 67±2 | 1
4 | NP4-D30A: site-directed mutant of NP4, D30 replaced by Ala (protein, UniProt Q94734 22-205, looked up, variant D30A) Nitrophorin-4: ACTKNAIAQTGFNKDKYFNGDVWYVTDYLALEPDDVPKRYCAALAAGTASGKLKEALYHYDPKTQDTFYDVSELQVESLGKYTANFKKVDKNGNVKVAVTAGNYYTFTVMYADDSSALIHTCLHKGNKDLGDLYAVLNRNKDAAAGDKVKSAVSAATLEFSKFISTKENNCAYDNDSLKSLLTK |  |  |  |  |  | 163±4 |  |  |  |  | 46±2 | −213±1 | 62±4 | −216±2 | 53±6 | 87±5 | 181±2 | 119±5 | 139±2 | 
